Reference: ChEMBL document CHEMBL4261600 (Eur J Med Chem, 2018)

How the values were obtained:
[1] = target: Mitogen-activated protein kinase 11 (Homo sapiens) (UniProt Q15759); assay: Binding affinity to wild-type human full length p38-beta (M1 to Q364 residues) expressed in bacterial expression system assessed as remaining unbound target protein level at 1000 nM by Kinomescan method relative to control
Summary of the method: (§1)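 Profiled in a KINOMEscan binding panel with the inhibitor at a single concentration of 1 μM. Binding to each kinase was read out as percent of control, relative to a DMSO control. Strong binders were defined as those with a percent control value below 1.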

[2] = target: BMP-2-inducible protein kinase (Homo sapiens) (UniProt Q9NSY1); assay: Binding affinity to wild-type human partial length BIKE (S34 to N329 residues) expressed in bacterial expression system assessed as remaining unbound target protein level at 1000 nM by Kinomescan method relative to control; summary of the method: as §1
[3] = target: Serine/threonine-protein kinase N2 (Homo sapiens) (UniProt Q16513); assay: Binding affinity to wild-type human partial length PKN2 (E634 to C984 residues) expressed in bacterial expression system assessed as remaining unbound target protein level at 1000 nM by Kinomescan method relative to control
[4] = MRT (0 to infinity) in mouse at 3 mg/kg, iv by LC-MS/MS analysis; assay type: ADME, organism-based; conditions: in vivo
[5] = target: Dual specificity mitogen-activated protein kinase kinase 7 (Homo sapiens) (UniProt O14733); assay: Binding affinity to wild-type human full length MKK7 (M1 to R419 residues) expressed in mammalian expression system assessed as remaining unbound target protein level at 1000 nM by Kinomescan method relative to control
Summary of the method: (§2)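 Single-point competition binding screen across a panel of 468 kinases and mutants, with the inhibitor at 1 μM. Binding is read out as percent of a DMSO control, and targets below 1 percent control were classed as strong binders.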

[6] = target: Cyclin-dependent kinase 2 homolog (Plasmodium falciparum (isolate 3D7)) (UniProt P61075); assay: Binding affinity to wild-type Plasmodium falciparum full length PK5 (M1 to N288 residues) expressed in mammalian expression system assessed as remaining unbound target protein level at 1000 nM by Kinomescan method relative to control; summary of the method: as §2
[7] = target: Ephrin type-A receptor 6 (Homo sapiens) (UniProt Q9UF33); assay: Binding affinity to wild-type human partial length EPHA6 (Y700 to E1046 residues) expressed in bacterial expression system assessed as remaining unbound target protein level at 1000 nM by Kinomescan method relative to control
[8] = target: Cyclin-dependent kinase 18 (Homo sapiens) (UniProt Q07002); assay: Binding affinity to wild-type human full length PCTK3 (M3 to F474 residues) expressed in bacterial expression system assessed as remaining unbound target protein level at 1000 nM by Kinomescan method relative to control
Summary of the method: (§3)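 KINOMEscan competition binding profile across a panel of 468 kinases and mutants, with the inhibitor tested at a single concentration of 1 μM. Binding is reported as percent of control, meaning signal relative to a DMSO control.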

[9] = target: Serine/threonine-protein kinase 16 (Homo sapiens) (UniProt O75716); assay: Binding affinity to wild-type human partial length STK16 (G11 to I305 residues) expressed in bacterial expression system assessed as remaining unbound target protein level at 1000 nM by Kinomescan method relative to control
[10] = target: Receptor-type tyrosine-protein kinase FLT3 (Homo sapiens) (UniProt P36888); assay: Binding affinity to wild-type human partial length FLT3 (V592 to Y969 residues) expressed in bacterial expression system assessed as remaining unbound target protein level at 1000 nM by Kinomescan method relative to control
[11] = Half life in Sprague-Dawley rat at 3 mg/kg, iv by LC-MS/MS analysis; assay type: ADME, organism-based; conditions: in vivo
[12] = target: Fibroblast growth factor receptor 2 (Homo sapiens) (UniProt P21802); assay: Binding affinity to wild-type human partial length FGFR2 (D457 to E769 residues) expressed in bacterial expression system assessed as remaining unbound target protein level at 1000 nM by Kinomescan method relative to control
Summary of the method: (§4)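 KINOMEscan binding panel of 468 kinases/mutants. Inhibitor was tested at a single concentration of 1 μM. Binding is reported as percent of control, defined relative to a DMSO control.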

[13] = Clearance in Sprague-Dawley rat at 3 mg/kg, iv by LC-MS/MS analysis; assay type: ADME, organism-based; conditions: in vivo
[14] = target: Platelet-derived growth factor receptor alpha (Homo sapiens) (UniProt P16234); assay: Binding affinity to wild-type human partial length PDGFRA (V575 to D1002 residues) expressed in mammalian expression system assessed as remaining unbound target protein level at 1000 nM by Kinomescan method relative to control
[15] = target: Mitogen-activated protein kinase kinase kinase 2 (Homo sapiens) (UniProt Q9Y2U5); assay: Binding affinity to wild-type human partial length MAP3K2 (S315 to H619 residues) expressed in mammalian expression system assessed as remaining unbound target protein level at 1000 nM by Kinomescan method relative to control; summary of the method: as §4
[16] = target: AP2-associated protein kinase 1 (Homo sapiens) (UniProt Q2M2I8); assay: Binding affinity to human wild-type AAK1 (G25 to L333 residues) expressed in bacterial expression system assessed as remaining unbound target protein level at 1000 nM by Kinomescan method relative to control
Summary of the method: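 KINOMEscan competitive binding profile at 1 μM inhibitor. Remaining target binding reported as percent of DMSO control.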

[17] = target: Glycogen synthase kinase-3 alpha (Homo sapiens) (UniProt P49840); assay: Binding affinity to wild-type human full length GSK3A (M1 to S483 residues) expressed in bacterial expression system assessed as remaining unbound target protein level at 1000 nM by Kinomescan method relative to control; summary of the method: as §3
[18] = system: Tyrosine-protein kinase ABL1 (Homo sapiens), P00519 [E255K]; assay: Binding affinity to human phosphorylated ABL1 E255K mutant (S229 to K512 residues) expressed in mammalian expression system assessed as remaining unbound target protein level at 1000 nM by Kinomescan method relative to control
Summary of the method: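 KINOMEscan competition-binding profiling across the panel of 468 kinases and mutants, with inhibitor tested at 1 μM. Binding is expressed as percent of control, with DMSO as the reference control.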

[19] = target: Ribosomal protein S6 kinase alpha-1 (Homo sapiens) (UniProt Q15418); assay: Binding affinity to wild-type human partial length N-terminal RSK1 Kinase domain 1 (M1 to E388 residues) expressed in bacterial expression system assessed as remaining unbound target protein level at 1000 nM by Kinomescan method relative to control
[20] = target: Ephrin type-B receptor 3 (Homo sapiens) (UniProt P54753); assay: Binding affinity to wild-type human partial length EPHB3 (Q599 to T928 residues) expressed in bacterial expression system assessed as remaining unbound target protein level at 1000 nM by Kinomescan method relative to control
[21] = target: Serine/threonine-protein kinase 35 (Homo sapiens) (UniProt Q8TDR2); assay: Binding affinity to wild-type human partial length STK35 (G182 to A534 residues) expressed in bacterial expression system assessed as remaining unbound target protein level at 1000 nM by Kinomescan method relative to control
Sequence of Serine/threonine-protein kinase 35 (Homo sapiens) (Q8TDR2 whole entry, the tested form may be a part): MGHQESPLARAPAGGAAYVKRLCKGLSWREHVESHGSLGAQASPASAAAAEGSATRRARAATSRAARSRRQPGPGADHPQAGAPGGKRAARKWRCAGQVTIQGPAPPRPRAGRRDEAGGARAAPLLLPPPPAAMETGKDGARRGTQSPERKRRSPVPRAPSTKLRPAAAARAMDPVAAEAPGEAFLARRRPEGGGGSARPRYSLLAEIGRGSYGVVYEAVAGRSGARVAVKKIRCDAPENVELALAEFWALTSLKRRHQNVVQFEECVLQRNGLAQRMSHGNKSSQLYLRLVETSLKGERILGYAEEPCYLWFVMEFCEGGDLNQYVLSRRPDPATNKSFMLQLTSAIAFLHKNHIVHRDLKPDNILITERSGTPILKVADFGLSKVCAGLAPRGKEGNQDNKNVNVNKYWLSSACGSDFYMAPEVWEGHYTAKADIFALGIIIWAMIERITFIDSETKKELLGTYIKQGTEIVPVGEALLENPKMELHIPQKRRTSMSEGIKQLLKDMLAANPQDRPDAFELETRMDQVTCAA

Sequence of Ribosomal protein S6 kinase alpha-1 (Homo sapiens) (Q15418 whole entry, the tested form may be a part): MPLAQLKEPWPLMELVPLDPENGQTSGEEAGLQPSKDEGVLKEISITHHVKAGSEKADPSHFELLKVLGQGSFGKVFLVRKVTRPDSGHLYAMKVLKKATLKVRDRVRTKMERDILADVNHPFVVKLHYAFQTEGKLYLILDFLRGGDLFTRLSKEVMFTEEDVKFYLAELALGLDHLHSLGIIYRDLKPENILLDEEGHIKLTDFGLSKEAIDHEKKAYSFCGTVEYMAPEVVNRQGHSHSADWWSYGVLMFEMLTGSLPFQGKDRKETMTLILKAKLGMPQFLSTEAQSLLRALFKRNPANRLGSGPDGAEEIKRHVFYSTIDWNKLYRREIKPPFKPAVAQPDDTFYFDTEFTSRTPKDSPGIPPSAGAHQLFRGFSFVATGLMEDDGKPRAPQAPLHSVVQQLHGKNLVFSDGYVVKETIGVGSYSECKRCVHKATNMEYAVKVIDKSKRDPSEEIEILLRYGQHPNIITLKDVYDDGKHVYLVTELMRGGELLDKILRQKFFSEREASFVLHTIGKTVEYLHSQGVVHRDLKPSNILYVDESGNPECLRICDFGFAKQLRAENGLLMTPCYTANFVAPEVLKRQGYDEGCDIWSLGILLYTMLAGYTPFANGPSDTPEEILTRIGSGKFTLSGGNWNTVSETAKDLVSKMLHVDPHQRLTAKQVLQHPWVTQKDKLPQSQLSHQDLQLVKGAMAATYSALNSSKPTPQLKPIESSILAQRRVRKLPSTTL
Sequence of Cyclin-dependent kinase 2 homolog (Plasmodium falciparum (isolate 3D7)) (P61075 whole entry, the tested form may be a part): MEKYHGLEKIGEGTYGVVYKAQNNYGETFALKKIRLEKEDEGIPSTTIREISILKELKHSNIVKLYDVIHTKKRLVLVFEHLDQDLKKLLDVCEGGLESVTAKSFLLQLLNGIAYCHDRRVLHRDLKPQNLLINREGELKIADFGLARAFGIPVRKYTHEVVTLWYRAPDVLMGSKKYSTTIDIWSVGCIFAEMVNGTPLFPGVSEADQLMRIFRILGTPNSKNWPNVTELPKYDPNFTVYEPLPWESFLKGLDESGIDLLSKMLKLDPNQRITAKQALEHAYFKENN
Sequence of Tyrosine-protein kinase ABL1 (Homo sapiens), P00519 [E255K] (P00519 whole entry E255K, the tested form may be a part): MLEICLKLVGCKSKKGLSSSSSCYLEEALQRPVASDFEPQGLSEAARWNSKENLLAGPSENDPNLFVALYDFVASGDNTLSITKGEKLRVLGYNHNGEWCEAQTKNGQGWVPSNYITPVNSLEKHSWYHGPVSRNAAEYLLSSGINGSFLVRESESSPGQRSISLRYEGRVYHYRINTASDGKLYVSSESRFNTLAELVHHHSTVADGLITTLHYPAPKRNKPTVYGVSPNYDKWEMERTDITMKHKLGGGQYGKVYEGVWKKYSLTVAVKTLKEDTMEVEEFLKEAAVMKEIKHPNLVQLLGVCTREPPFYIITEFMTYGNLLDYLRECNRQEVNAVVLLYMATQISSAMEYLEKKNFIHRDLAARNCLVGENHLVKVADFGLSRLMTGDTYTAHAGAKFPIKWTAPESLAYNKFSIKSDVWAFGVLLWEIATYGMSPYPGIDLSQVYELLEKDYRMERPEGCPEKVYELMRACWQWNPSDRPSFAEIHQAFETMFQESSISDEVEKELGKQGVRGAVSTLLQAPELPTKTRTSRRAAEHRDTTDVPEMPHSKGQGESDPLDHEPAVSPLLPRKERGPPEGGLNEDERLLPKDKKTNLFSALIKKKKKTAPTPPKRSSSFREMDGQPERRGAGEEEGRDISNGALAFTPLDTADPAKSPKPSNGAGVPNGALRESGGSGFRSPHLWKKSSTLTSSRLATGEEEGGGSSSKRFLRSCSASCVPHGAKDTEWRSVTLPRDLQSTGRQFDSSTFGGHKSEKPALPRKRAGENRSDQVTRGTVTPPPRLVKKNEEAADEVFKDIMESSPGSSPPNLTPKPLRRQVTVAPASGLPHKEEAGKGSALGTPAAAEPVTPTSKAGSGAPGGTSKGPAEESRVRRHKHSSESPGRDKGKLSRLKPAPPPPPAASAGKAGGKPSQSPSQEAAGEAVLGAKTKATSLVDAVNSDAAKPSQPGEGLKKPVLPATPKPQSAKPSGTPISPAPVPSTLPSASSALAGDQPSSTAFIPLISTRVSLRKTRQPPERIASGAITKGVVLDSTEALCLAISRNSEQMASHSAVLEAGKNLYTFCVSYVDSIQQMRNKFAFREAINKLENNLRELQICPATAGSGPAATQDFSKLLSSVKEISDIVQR
Sequence of Mitogen-activated protein kinase 11 (Homo sapiens) (Q15759 whole entry, the tested form may be a part): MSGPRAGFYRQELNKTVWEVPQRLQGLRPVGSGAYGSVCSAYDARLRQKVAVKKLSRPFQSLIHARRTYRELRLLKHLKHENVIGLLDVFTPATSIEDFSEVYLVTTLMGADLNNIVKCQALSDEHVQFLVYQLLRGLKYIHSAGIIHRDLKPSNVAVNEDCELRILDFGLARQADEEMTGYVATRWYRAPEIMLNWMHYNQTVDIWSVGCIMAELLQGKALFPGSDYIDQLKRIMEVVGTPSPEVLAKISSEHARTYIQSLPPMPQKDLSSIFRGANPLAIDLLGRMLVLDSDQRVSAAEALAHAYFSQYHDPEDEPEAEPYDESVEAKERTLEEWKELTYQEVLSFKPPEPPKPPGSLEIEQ
Sequence of Serine/threonine-protein kinase 16 (Homo sapiens) (O75716 whole entry, the tested form may be a part): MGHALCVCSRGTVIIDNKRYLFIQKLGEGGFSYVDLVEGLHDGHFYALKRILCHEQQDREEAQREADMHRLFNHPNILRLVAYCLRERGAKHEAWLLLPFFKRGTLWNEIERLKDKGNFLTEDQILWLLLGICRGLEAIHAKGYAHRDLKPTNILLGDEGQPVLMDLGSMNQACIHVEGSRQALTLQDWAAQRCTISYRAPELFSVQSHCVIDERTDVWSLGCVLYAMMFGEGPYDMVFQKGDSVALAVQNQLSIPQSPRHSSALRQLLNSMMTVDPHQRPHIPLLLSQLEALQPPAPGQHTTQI
Sequence of Cyclin-dependent kinase 18 (Homo sapiens) (Q07002 whole entry, the tested form may be a part): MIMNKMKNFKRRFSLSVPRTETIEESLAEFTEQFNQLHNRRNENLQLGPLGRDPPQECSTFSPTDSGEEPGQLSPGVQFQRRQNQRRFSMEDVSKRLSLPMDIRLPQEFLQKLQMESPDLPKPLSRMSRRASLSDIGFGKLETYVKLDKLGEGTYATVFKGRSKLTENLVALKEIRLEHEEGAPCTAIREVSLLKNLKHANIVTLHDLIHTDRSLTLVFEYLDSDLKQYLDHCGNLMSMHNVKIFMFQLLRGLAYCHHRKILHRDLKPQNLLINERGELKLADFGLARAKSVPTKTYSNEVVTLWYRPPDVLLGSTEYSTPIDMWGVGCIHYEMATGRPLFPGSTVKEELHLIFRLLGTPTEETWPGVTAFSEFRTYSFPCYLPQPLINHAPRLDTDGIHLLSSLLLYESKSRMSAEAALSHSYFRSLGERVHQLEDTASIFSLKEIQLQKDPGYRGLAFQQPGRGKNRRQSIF
Sequence of Fibroblast growth factor receptor 2 (Homo sapiens) (P21802 22-821 limits assumed): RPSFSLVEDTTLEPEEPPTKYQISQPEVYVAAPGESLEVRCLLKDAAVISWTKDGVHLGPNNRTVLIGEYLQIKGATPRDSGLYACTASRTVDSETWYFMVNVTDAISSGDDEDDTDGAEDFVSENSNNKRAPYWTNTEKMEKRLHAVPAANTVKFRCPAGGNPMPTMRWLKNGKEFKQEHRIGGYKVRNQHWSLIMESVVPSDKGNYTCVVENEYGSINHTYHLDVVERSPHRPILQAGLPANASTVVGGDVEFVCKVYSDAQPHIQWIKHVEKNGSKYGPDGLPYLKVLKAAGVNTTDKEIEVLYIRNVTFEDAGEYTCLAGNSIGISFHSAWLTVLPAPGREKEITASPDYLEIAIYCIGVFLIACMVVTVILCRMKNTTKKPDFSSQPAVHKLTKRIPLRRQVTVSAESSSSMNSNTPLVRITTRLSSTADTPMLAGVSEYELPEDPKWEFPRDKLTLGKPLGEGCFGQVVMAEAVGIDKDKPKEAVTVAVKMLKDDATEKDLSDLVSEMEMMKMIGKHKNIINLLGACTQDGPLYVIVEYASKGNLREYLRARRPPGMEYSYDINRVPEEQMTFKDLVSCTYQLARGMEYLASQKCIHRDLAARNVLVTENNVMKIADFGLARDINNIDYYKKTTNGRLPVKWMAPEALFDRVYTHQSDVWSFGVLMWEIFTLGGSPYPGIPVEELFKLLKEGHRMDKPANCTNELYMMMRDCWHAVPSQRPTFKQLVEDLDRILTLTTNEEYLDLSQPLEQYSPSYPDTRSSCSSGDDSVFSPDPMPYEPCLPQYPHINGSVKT

`COCCN[C@H]1CC[C@H](Nc2cc(-c3csc(NCC4(C#N)CCOCC4)n3)c(Cl)cn2)CC1` gave an Activity [1] of 85%, an Activity [2] of 100% and an Activity [3] of 100%. For the same compound, the MRT inf [4] was 1.58 h, the Activity [5] was 100% and the Activity [6] was 100%. The Activity [7] was 100%, the Activity [8] was 49% and the Activity [9] was 76%. The Activity [10] was 89%, the half-life [11] was 6.8 h and the Activity [12] was 93%. It also gave a clearance [13] of 75.8 mL/min/kg, an Activity [14] of 100% and an Activity [15] of 74%. The Activity [16] was 99%, the Activity [17] was 68% and the Activity [18] was 72%. It also gave an Activity [19] of 94%, an Activity [20] of 100% and an Activity [21] of 100%.
